Bioassay records from PubChem.
Kir21 block: Kir2.1 (mouse) channel inhibition. B-score at 10 µM. P35561. hit rate 0.85% among 310,000. HEK293-Kir2.1, FluxOR thallium flux fluorescence; stronger effect = lower value;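 active = fluorescence ratio B-score at or below minus 3 SD of library scores, with starting-brightness B-score within 2 SD, cut at about -4.2 in these data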;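 also: channel flux triggered by added potassium and thallium sulfate stimulus; B-score of peak minus minimum fluorescence over baseline after thallium stimulus; more negative B-score means stronger Kir2.1 block with less thallium influx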
Target sequence (P35561 whole entry, looked up): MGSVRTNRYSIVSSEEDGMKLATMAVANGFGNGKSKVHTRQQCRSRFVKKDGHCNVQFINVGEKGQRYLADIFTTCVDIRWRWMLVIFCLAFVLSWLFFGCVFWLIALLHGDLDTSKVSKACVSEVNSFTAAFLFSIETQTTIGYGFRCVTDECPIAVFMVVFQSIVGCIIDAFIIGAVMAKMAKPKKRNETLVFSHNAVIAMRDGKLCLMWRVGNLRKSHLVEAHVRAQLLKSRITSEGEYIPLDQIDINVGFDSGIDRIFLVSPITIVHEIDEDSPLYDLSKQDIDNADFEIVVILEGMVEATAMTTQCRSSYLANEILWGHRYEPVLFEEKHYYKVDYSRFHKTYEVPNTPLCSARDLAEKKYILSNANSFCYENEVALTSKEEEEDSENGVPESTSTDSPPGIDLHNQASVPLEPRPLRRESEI
KCNQ1 block: inhibitors of human KCNQ1 potassium channel | hit rate 1.3% among 310,000 | B-score at 10 µM | P51787 | CHO-K1 KCNQ1, FluxOR thallium flux fluorescence; stronger effect = higher value;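 active = compounds whose thallium flux B-score, printed positive for inhibition, exceeds three library SD while starting fluorescence stays within three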;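 also: channel opened by potassium depolarization with thallium stimulus after 20 min compound exposure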
hERG rescue: hERG (human) protection from proarrhythmic block. hit rate 0.51% among 310,000. activation (rescue from dofetilide block), less the hit threshold, % at 10 µM. Q12809. CHO-hERG, FluxOR thallium flux, dofetilide IC70 present. AID 1511;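 active = activation above the mean of controls blocked by dofetilide plus 5 SD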;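 also: thallium influx through hERG after potassium depolarization seen as dye fluorescence rise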
KCNK9 inh: inhibitors of human KCNK9 two-pore domain potassium channel | HEK293 KCNK9, FluxOR thallium flux fluorescence; stronger effect = lower value | B-score at 10 µM | hit rate 1.2% among 310,000 | AID 488922;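 active = ratio B-score over 3 SD below the library mean, with starting fluorescence within 5 SD of its mean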;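 also: negative B-score means less thallium flux so channel inhibition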
KCNK3 block: human KCNK3 channel inhibition, primary screen; O14649; CHO-KCNK3 thallium flux, FluxOR fluorescence; stronger effect = lower value; B-score at 10 µM; hit rate 0.84% among 340,000;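 active = B-score under library mean minus 4 SD, starting fluorescence ratio at most library mean plus 5 SD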;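 also: more negative B-score means stronger inhibition of thallium flux through KCNK3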
KCNQ1 act: potentiators or activators of human KCNQ1 potassium channel; P51787; CHO-K1 KCNQ1, thallium flux FluxOR fluorescence; stronger effect = higher value; B-score at 10 µM; hit rate 0.35% among 310,000; AID 2648;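 active = fluorescence ratio B-score, a plate-corrected score, at least three library SD, with initial intensity B-score within 5 SD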
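Material: CHO-K1 cells stably expressing KCNQ1. Medium: assay buffer for compound exposure, DMSO matched across wells. Reagent: K+/Tl+ depolarizing stimulus. Compound dosing: single-concentration screen. Times: 37 °C overnight plating, 90-min dark dye load, 20-min compound pretreatment. Technique: FluxOR Tl+ flux fluorescence.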
KCNK9 inh conf: human KCNK9 inhibitor confirmation. HEK293 KCNK9 cells, FluxOR thallium flux fluorescence. shares compounds with KCNK9 inh. hit rate 43% among 4,900. inhibition, % at 10 µM;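 active = thallium signal inhibited by more than 5 SD of the compound-free buffer control wells, on both duplicate plates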
Kir2-1 spec: mouse Kir2.1 off-target activity of KCNK9 modulators; shares compounds with KCNK9 inh; Kir2.1 cells, FluxOR thallium flux fluorescence; inhibition, % at 10 µM; hit rate 4% among 4,900;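 active = thallium signal drop more than 5 SD beyond the mean of the no-compound control wells, seen in both duplicate plates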;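 also: signal is fluorescence rise after thallium addition divided by baseline fluorescence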
HEK293 Tl ctr: non-induced cell nonspecific activity of KCNK9 modulators | shares compounds with KCNK9 inh | non-induced KCNK9-HEK293, FluxOR thallium flux | inhibition, % at 10 µM | hit rate 40% among 4,900;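 active = thallium signal drop beyond 5 SD of the untreated control mean, on both duplicate plates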
Hits are given with their value; i = inactive; nt = no result given. Compounds with a hit are over-represented: about 3.8% of the library has one in this group of screens.

SMILES	Kir21 block	KCNQ1 block	hERG rescue	KCNK9 inh	KCNK3 block	KCNQ1 act	KCNK9 inh conf	Kir2-1 spec	HEK293 Tl ctr
COc1ccc(NC(=O)CN2CCN(CC(=O)Nc3cc(OC)cc(OC)c3)CC2)cc1	nt	nt	nt	nt	i	nt	nt	nt	nt
C[n+]1c2n(c3ccccc31)N=C(c1cc(C(C)(C)C)c(O)c(C(C)(C)C)c1)CS2	-7.8	7	i	-19	-13	i	76%	46%	32%
C/C(CC(=O)Nc1ccc(Cl)c(C(F)(F)F)c1)=N\NC(=O)c1cc2ccccc2cc1O	i	i	i	i	i	i	nt	nt	nt
CCN(CC(=O)Nc1cc(Cl)ccc1C)C(=O)CCc1nc2ccccc2c(=O)[nH]1	nt	nt	nt	nt	i	nt	nt	nt	nt
CC1Oc2cc3oc4c(O)c(O)ccc4c(=O)c3c(O)c2C1(C)C (stereo not given)	i	10	i	i	i	i	i	i	i
Cc1cc(NC(=O)CSc2nc(CCC3CCCC3)nc3ccccc23)no1	i	i	i	i	i	i	nt	nt	nt
CCOC(=O)c1c(C)[nH]c(C)c1S(=O)(=O)NC(C)Cc1ccco1 (stereo not given)	i	i	i	i	i	i	nt	nt	nt
CCOC(=O)c1nn(-c2ccccc2F)c(-c2ccccc2)c1C(=O)c1ccccc1	i	i	i	-11	i	i	56%	i	i
CS(=O)(=O)c1ccc(NC(=O)C2CC(=O)N(c3ccc4c(c3)OCCO4)C2)cc1 (stereo not given)	i	i	i	i	i	i	nt	nt	nt
COc1cccc(CC2(CO)CCN(C(=O)NCCc3ccccc3)CC2)c1	i	i	i	i	i	i	nt	nt	nt
CCOc1cc(/C=C(\C#N)C(N)=O)ccc1OCc1c(C)no[n+]1[O-]	i	i	i	i	i	i	nt	nt	nt
COc1ccc(OC)c(C(c2nnnn2C2CCCC2)N2CCN(c3ccccc3)CC2)c1 (stereo not given)	i	i	i	-8.6	i	i	58%	i	43%
Cn1nc(C(=O)NNC(=O)Cc2ccc(S(=O)(=O)N3CCOCC3)s2)c2ccccc2c1=O	nt	nt	nt	nt	i	nt	nt	nt	nt
COc1ccc(-c2csc(NC(=O)C3COc4ccccc4O3)n2)cc1OC (stereo not given)	i	i	i	-16	-10	i	64%	i	i
COc1ccccc1C(=O)NN=C1CCN(Cc2ccccc2)CC1	i	i	i	i	i	i	nt	nt	nt
COC(=O)C1=C(C)NC(C)=C(C(=O)OC)C1c1ccc(OC(=O)c2oc3ccccc3c2C)c(OC)c1	i	i	i	-9.6	i	i	62%	i	34%
Cc1cc(OCCN2CC(C)OC(C)C2)ccc1[N+](=O)[O-] (stereo not given)	i	i	i	i	i	i	nt	nt	nt
Cc1ccc2c(c1)C1CN(C)CCC1N2C(=O)c1cccc(S(=O)(=O)N(C)C)c1 (stereo not given)	i	i	i	i	i	i	nt	nt	nt
O=C(CSCc1ccc(Br)cc1)N1CCCC1	i	i	i	i	i	i	nt	nt	nt
COc1cc(NC(=S)NCCCN2CCOCC2)cc(OC)c1	i	i	i	i	i	i	nt	nt	nt
COC(=O)C1CCN(S(=O)(=O)c2ccc(Br)s2)CC1	nt	nt	nt	nt	i	nt	nt	nt	nt
COC(=O)c1ccc(COc2ccccc2/C=C(\C#N)C(=O)Nc2ccccc2C)cc1	i	i	i	i	i	i	nt	nt	nt
Cc1ccc(OCCNC(=O)c2ccccc2N)cc1	i	i	i	i	i	i	nt	nt	nt
CCOc1ccccc1OCCOc1ccccc1CC	i	i	i	i	i	i	i	i	i
COc1ccc(-c2csc(N(Cc3ccco3)C(=O)c3cccs3)n2)cc1	i	i	i	-9.4	i	i	50%	i	40%
c1ccc(Nc2nc(N3CCCC3)nc(N3CCCC3)n2)cc1	i	i	i	i	i	i	nt	nt	nt
